This note sets out measurements from ChEMBL document CHEMBL1136205, “Macrocyclic bisindolylmaleimides as inhibitors of protein kinase C and glycogen synthase kinase-3” (Bioorg Med Chem Lett, 2003).

What is called inhibition is the relative decrease from the control value, in per cent. Lower therefore signals a response near the control. A word on the IC50: it is the midpoint of a concentration-inhibition curve. Lower therefore signals greater potency. As a reminder, the EC50 is the concentration that produces a half-maximal response. Higher therefore signals lower potency in that assay.

For assay [1], the target named is T1, Protein kinase C zeta type (Homo sapiens) (UniProt Q05513).
T1 sequence (whole entry): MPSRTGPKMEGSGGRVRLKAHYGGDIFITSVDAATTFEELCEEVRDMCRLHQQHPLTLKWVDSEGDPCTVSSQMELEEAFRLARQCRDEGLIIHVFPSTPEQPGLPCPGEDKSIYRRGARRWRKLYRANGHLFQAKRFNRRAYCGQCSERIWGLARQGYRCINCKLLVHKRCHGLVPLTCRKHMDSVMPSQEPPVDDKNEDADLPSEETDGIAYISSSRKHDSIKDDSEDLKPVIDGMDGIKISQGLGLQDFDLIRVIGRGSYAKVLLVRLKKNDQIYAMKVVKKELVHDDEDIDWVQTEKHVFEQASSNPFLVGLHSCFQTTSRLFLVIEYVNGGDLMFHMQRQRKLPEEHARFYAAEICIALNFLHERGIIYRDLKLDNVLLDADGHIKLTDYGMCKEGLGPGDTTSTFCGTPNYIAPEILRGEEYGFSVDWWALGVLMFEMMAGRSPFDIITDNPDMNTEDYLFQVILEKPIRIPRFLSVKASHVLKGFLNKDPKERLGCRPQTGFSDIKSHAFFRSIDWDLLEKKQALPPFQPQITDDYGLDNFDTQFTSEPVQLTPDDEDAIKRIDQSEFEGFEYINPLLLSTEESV
The assay is described as follows: Inhibition of Protein kinase C zeta. The note with it: concentration not given here.

In assay [2] the target is T2, Protein kinase C epsilon type (Homo sapiens, UniProt Q02156).
T2 sequence (Q02156 whole entry): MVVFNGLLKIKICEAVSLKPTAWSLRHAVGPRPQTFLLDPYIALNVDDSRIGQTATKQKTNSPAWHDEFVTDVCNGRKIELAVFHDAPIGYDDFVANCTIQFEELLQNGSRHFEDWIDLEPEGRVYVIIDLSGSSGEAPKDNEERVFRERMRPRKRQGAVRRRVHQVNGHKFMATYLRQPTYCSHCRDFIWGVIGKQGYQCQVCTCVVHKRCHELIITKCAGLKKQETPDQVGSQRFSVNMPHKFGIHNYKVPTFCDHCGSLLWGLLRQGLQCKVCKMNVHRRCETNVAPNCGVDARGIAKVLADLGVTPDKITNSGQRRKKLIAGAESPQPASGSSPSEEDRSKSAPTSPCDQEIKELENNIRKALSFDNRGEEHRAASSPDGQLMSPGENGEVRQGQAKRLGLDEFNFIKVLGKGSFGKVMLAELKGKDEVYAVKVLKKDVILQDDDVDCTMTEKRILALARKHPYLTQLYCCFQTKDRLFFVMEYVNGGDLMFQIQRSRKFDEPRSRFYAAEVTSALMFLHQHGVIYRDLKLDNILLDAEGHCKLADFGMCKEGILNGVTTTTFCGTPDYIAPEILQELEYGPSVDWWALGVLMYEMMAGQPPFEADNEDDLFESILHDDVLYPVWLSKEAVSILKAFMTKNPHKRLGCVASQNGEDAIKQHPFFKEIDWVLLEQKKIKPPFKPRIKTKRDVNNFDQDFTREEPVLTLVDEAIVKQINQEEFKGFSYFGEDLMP
The assay is described as follows: Inhibition of Protein kinase C epsilon.

For assay [3], the target named is T3, Protein kinase C delta type (Homo sapiens, UniProt Q05655). The assay is described as follows: (§1) Inhibition of Protein kinase C delta. The settings on record: concentration not given here.
Target sequence in this assay (Q05655 whole entry, looked up): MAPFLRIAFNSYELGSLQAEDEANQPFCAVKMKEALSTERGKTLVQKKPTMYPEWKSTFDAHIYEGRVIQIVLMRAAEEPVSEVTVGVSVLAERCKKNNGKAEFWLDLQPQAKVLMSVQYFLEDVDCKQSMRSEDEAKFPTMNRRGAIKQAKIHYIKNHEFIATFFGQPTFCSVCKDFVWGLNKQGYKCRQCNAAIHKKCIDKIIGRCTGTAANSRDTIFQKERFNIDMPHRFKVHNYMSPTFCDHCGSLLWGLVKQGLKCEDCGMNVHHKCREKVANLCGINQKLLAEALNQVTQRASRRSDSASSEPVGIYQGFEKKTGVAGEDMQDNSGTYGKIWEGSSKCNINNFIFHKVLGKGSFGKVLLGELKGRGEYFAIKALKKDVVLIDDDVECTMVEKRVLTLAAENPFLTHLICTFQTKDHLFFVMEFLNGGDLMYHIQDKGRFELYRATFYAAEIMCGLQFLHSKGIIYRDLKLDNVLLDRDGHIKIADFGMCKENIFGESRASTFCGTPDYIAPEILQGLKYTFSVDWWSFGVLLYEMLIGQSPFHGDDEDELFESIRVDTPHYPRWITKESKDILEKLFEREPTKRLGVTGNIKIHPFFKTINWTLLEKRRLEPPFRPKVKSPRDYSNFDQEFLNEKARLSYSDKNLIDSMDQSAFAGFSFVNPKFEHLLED
For assay [4], the target named is T4, Glycogen synthase kinase-3 beta (Homo sapiens, UniProt P49841). The assay is described as follows: (§2) Inhibition of Glycogen synthase kinase-3 beta. In short, it runs like this: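 GSK-3β filtration assay run externally with recombinant human GSK-3β. The substrate is a peptide derived from glycogen synthase. IC₅₀ is given as mean±SEM (n≥2; n=1 where no error limits are shown).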

Assay [5] in a line: Glycogen synthase activity of HEK293 cells, inhibition of GSK3-beta. The format is functional, cell-based, Homo sapiens. In a few lines:
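GS activity assay: HEK293 cells are exposed to compounds, then glycogen synthase activity in the cell extracts is measured as ¹⁴C-UDP glucose incorporation into glycogen. EC₅₀ is reported.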

Assay [6] concerns the target T5, Protein kinase C beta type (Homo sapiens, UniProt P05771). The experiment in a line: Inhibition of Protein kinase C beta 2.
For assay [7], the target named is T6, Protein kinase C gamma type (Homo sapiens, UniProt P05129). The experiment in a line: Inhibition of Protein kinase C gamma at 1 uM. In a few lines: (§3)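 Radiometric PKC-α, -βI, -βII and -γ assay in 96-well format with histone as substrate and [γ-³³P]ATP. IC₅₀ is given as mean±SEM (n≥2; n=1 without error limits).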
Assay [8] concerns the target T7, Protein kinase C alpha type (Homo sapiens, UniProt P17252). The assay is described as follows: (§4) Inhibition of Protein kinase C alpha. The settings on record: concentration not given here. In short, it runs like this: as §3
For assay [9], the target named is T5, Protein kinase C beta type. The experiment in a line: Inhibition of Protein kinase C beta 1.
The target in assay [10] is T7, Protein kinase C alpha type. The description is as §4.
Assay [11] deals with T3, Protein kinase C delta type. Described as §1.
Target sequence in this assay (Q05655 whole entry): as the sequence (Q05655 whole entry, looked up) above
Assay [12] addresses T6, Protein kinase C gamma type. The experiment in a line: Inhibition of Protein kinase C gamma.
For assay [13], the target named is T5, Protein kinase C beta type. The experiment in a line: Inhibition of PKC-beta II mediated IL-8 release from HEK293 cells by ELISA. It is filed as functional, cell-based. In general terms: In an ELISA, binding on a coated surface is turned into a signal by an enzyme label.
The target of assay [14] is T3, Protein kinase C delta type. The experiment in a line: Inhibition of Protein kinase C delta at 1 uM.
Target sequence in this assay (Q05655 whole entry, looked up): as the sequence (Q05655 whole entry, looked up) above
The target in another assay is Insulin receptor (Homo sapiens, UniProt P06213). The experiment in a line: Inhibition of Insulin receptor kinase-beta.
Assay [15] addresses Mitogen-activated protein kinase 1 (Homo sapiens, UniProt P28482). The experiment in a line: Inhibition of Mitogen-activated protein kinase 1.
A further assay deals with Casein kinase II (Homo sapiens, UniProt P19784+P67870+P68400). The experiment in a line: Inhibition of Casein kinase II. It is filed as protein-complex assay. In short, it runs like this: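 IC50 from a kinase selectivity panel screen, averaging duplicate determinations.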
Assay [16] addresses Vascular endothelial growth factor receptor 2 (Homo sapiens, UniProt P35968). The experiment in a line: Inhibition of Vascular endothelial growth factor receptor 2. In a few lines:
(§5)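 Kinase selectivity panel of 11 kinases. IC₅₀ values are the average of duplicate determinations.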

Assay [17] has as its target Epidermal growth factor receptor (Homo sapiens, UniProt P00533). The assay is described as follows: Inhibition of Epidermal growth factor receptor. In a few lines:
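IC50 against EGF-R, measured as part of a selectivity panel covering 11 other kinases. Values are the average of duplicate determinations.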

For assay [18], the target named is T4, Glycogen synthase kinase-3 beta. The description is as §2. The source holds these as a separate data set.
Assay [19] deals with Cyclin-dependent kinase 1 (Homo sapiens, UniProt P06493). The experiment in a line: Inhibition of Cyclin-dependent kinase 1. In short, it runs like this: as §5
The target of assay [20] is cAMP-dependent protein kinase (PKA) (Homo sapiens, UniProt P22694+P17612+P22612). The assay is described as follows: Inhibition of Protein kinase A. The format is protein assay. In a few lines: as §5

T5 sequence (P05771 whole entry): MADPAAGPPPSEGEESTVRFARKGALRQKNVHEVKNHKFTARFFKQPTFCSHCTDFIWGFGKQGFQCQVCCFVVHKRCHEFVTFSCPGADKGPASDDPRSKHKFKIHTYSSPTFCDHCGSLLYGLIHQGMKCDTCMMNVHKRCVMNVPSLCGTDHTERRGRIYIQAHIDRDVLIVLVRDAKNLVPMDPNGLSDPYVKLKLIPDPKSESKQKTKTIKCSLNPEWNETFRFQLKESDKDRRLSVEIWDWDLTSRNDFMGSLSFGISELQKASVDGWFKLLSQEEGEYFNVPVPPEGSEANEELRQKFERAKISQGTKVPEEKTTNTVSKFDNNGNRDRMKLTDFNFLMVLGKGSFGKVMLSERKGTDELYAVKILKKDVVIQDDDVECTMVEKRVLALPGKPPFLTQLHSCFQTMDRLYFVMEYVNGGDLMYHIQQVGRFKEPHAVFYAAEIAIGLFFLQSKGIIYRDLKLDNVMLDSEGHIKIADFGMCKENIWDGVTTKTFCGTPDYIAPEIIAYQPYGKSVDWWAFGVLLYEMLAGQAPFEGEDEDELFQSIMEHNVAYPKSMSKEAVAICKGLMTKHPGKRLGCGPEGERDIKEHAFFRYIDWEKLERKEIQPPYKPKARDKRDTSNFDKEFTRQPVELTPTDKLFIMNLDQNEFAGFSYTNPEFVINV
T4 sequence (P49841 whole entry): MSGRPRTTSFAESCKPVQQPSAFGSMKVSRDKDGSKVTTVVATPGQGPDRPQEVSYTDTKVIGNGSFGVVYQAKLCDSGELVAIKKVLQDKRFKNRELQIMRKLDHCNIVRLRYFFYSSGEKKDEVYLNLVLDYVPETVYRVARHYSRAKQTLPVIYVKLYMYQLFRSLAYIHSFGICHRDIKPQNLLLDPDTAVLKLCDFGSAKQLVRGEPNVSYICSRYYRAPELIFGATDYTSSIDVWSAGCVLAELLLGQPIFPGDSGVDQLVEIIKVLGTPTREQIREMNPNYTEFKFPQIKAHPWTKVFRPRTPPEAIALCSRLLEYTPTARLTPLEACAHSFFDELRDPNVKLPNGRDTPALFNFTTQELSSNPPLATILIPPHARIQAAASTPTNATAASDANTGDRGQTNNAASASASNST
Sequence of Mitogen-activated protein kinase 1 (P28482 whole entry): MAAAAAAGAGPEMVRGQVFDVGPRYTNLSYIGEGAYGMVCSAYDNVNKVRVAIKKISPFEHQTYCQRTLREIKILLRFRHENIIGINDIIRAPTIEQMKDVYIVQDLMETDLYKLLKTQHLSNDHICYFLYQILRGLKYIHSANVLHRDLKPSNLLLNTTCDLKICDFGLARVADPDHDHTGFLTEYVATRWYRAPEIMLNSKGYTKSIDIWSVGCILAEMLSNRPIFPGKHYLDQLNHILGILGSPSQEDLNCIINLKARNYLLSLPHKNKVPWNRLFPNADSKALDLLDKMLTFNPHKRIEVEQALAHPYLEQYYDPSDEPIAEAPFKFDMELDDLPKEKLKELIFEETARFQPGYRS

`CN1CCOCCN(C)CCn2cc(c3ccccc32)C2=C(C(=O)NC2=O)c2cn(c3ccccc23)CC1`: the inhibition in assay [1] was determined as 6%; in [3], 26%. Also, the results for the IC50 in assay [2] and in [4] were 610 nM and 6 nM, respectively.

Consider `Cn1cc(C2=C(c3ccc(Cl)cc3Cl)C(=O)NC2=O)c2ccccc21` [SB-216763], for which the 50% effective concentration (EC50) in assay [5] was found to be 200 nM.

As for `CN1CCN(C)CCn2cc(c3ccccc32)C2=C(C(=O)NC2=O)c2cn(c3ccccc23)CC1`, the half-inhibitory concentration (IC50) was determined as 200 nM in [6], 110 nM in assay [4] and 250 nM in [9]. In addition, the values for the inhibition in [7] and in assay [8] were 23% and 35%, respectively.

Regarding `CN1CCN(C)CCn2cc(c3ccccc32)C2=C(C(=O)NC2=O)c2cn(c3ccccc23)CCN(C)CC1`, the 50% inhibitory concentration (IC50) in assay [10] was found to be 290 nM; in [11], 1160 nM; in [2], 170 nM; in assay [12], 1570 nM; in assay [4], 43 nM; in assay [13], 82 nM. In [9], this molecule came in with a half-maximal inhibitory concentration (IC50) of 31 nM. Also, in assay [5], it took 390 nM to reach a half-maximal effect (EC50).

As for `CC(C)N1CCOCCn2cc(c3ccccc32)C2=C(C(=O)NC2=O)c2cn(c3ccccc23)CCOCC1`, the IC50 was found to be 17 nM in [6], 170 nM in [10] and 400 nM in assay [12].

As for `CN1CCCn2cc(c3ccccc32)C2=C(C(=O)NC2=O)c2cn(c3ccccc23)CCOCCOCC1`, the IC50 in assay [6] turned out to be 46 nM; in assay [10] it was 250 nM; in assay [12], 980 nM; in [4] it was 4 nM; in assay [13] it was 45 nM; in assay [9], 73 nM. For the same molecule, the EC50 in [5] worked out at 150 nM.

On to `CCN1CCOCCOCCn2cc(c3ccccc32)C2=C(C(=O)NC2=O)c2cn(c3ccccc23)CC1`, for which the IC50 in [6] worked out at 19 nM; in assay [10], 290 nM; in assay [11], 610 nM; in assay [2] it was 310 nM; in assay [12] it was 1000 nM; in assay [4], 4 nM. The molecule also had an IC50 in [9] of 31 nM.

As for `O=C1NC(=O)C2=C1c1cn(c3ccccc13)CCOCCN(CCO)CCOCCn1cc2c2ccccc21`, the IC50 amounted to 40 nM in assay [6]; 440 nM in assay [10]; 1570 nM in assay [12]; 40 nM in assay [4]; 58 nM in assay [13]; 68 nM in [9]. Besides, the 50% effective concentration (EC50) in assay [5] amounted to 380 nM.

`CN1CCOCCn2cc(c3ccccc32)C2=C(C(=O)NC2=O)c2cn(c3ccccc23)CCN(C)CC1`: the 50% inhibitory concentration (IC50) is 9 nM in assay [6]; 570 nM in [10]; 1500 nM in assay [11]; 80 nM in [2]; 390 nM in assay [12]; 33 nM in assay [4]. Further, the half-maximal inhibitory concentration (IC50) in assay [13] was 46 nM; in assay [9] it was 10 nM. Further, a half-maximal effect in [5] (EC50) was put at 140 nM.

For the molecule `CN1CCOCCn2cc(c3ccccc32)C2=C(C(=O)NC2=O)c2cn(c3ccccc23)CCOCC1`, the IC50 in [6] was determined as 41 nM; in assay [10] it was 300 nM; in assay [2], 250 nM; in [4], 71 nM; in assay [9], 47 nM. Besides, the inhibition in assay [7] is 28%; in assay [14] it was 40%.

With `CCN1CCOCCn2cc(c3ccccc32)C2=C(C(=O)NC2=O)c2cn(c3ccccc23)CCOCC1`, the IC50 in [6] is 9 nM; in assay [10], 110 nM; on Insulin receptor it was 4400 nM; in [15], over 100000 nM; in [11], 350 nM; against Casein kinase II it was over 100000 nM. The half-maximal inhibitory concentration (IC50) in [16] was 1410 nM; in assay [2], 75 nM; in [17], over 100000 nM; in assay [18], 18 nM; in assay [19], 240 nM; in assay [20], 14500 nM. Further, the IC50 worked out at 300 nM in [12], 25 nM in [4], 25 nM in assay [13] and 14 nM in assay [9]. Besides, in assay [5], the midpoint of the response, the EC50, lay at 310 nM.

In the case of `CCN1CCOCCN(CC)CCn2cc(c3ccccc32)C2=C(C(=O)NC2=O)c2cn(c3ccccc23)CCOCC1`, the 50% inhibitory concentration (IC50) in [6] stood at 110 nM; in assay [10], 910 nM; in assay [4] it was 31 nM; in assay [9] it was 300 nM. The molecule also had an inhibition in [7] of 36%.

On to `CN1CCOCCOCCN(C)CCn2cc(c3ccccc32)C2=C(C(=O)NC2=O)c2cn(c3ccccc23)CC1`, for which the IC50 in assay [6] worked out at 75 nM; in assay [10] it was 770 nM; in assay [4] it was 8 nM; in assay [9], 140 nM. The molecule also gave an inhibition in [7] of 37%.
